According to paper PMC3684024 (Science translational medicine, 2013):

How the values were obtained:
[1] = test system: EAE; conditions: cited from earlier work
[2] = ref [12]; cited from earlier work
[3] = test system: insulin fibril formation; assay: Inhibition of insulin amyloid fibril formation; assay type: biochemical, bovine; conditions: ThT fluorescence ex 440 nm, em 485 nm (fig. S2)
Procedure, shortened: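 Fibril formation is tracked in the DTT-reduced insulin chaperone reaction: bovine insulin in NaCl/Tris pH 7.4 at 37°C, with or without test peptide fibrils. Thioflavin T is added from a 10 µM solution and fluorescence is read at 485 nm with excitation at 440 nm on a microplate reader.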

[4] = test system: plasma proteins; conditions: ref [13], cited from earlier work
[5] = biological target: bovine insulin (beta chain) aggregation (Bos taurus, UniProt P01317); assay: Chaperone assay: inhibition of DTT induced insulin aggregation; assay type: biochemical
Sequence of bovine insulin (beta chain) aggregation (P01317 25-54 limits assumed): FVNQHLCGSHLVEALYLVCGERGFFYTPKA
Procedure, shortened: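 Bovine insulin (150 µg) in 100 mM NaCl, 20 mM Tris pH 7.4, with or without varying peptide or protein concentrations, at 37°C; some runs at pH 5. Reduction is started at time zero with DTT (100 mM stock). Aggregation is followed as absorbance at 360 nm over 20 min. In time-of-addition runs, small heat shock protein or fibrils are added 3, 10 or 16 min after DTT, with a buffer-only addition as dilution control.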

[6] = test system: animal models of stroke, cardiac and retinal ischemia-reperfusion injury; conditions: cited from earlier work

Aβ 1–40: peptide from amyloid β A4
anti-inflammatory effect in EAE ([1]; ameliorating paralysis and reducing brain inflammation, ref [6]): effective anti-inflammatory agents

73–92 of HspB5: linear peptide region within HspB5, residues 73–92 (DRFSVNLDVKHFSPEELKVK; UniProt P02511 73-92, looked up, fragment)
chaperone activity [2]: exhibited chaperone activity
reduction of paralysis and histological neuroinflammation in EAE ([1]; ref [12]): therapeutic, reducing paralysis and histological neuroinflammation in EAE

HspB5: amyloid forming small heat shock protein
inhibition of insulin fibril formation [3]: effective inhibitors of insulin fibril formation
number of ligands precipitated from plasma ([4]; enriched and temperature dependent binding): approximately 70
ligands that are acute phase, complement or coagulation proteins [4]: Greater than 50%
inhibition of insulin aggregation when given at time 0 ([5]; 150 µg HspB5 given at time 0): fully inhibitory dose when given at time 0
effect on light scattering when added 3 min after DTT ([5]; 150 µg HspB5 or Tau fibrils added three minutes after dithiothreitol (fig. S3)): rapid increase in light scattering
effect on light scattering when added at 10 and 16 minutes ([5]; added 10 and 16 minutes after initiation): increase in light scattering, albeit less of an increase at longer than earlier time points
effect on insulin fibrillization after initiation ([5]; added after initiation of fibril formation (figs. S3, S4)): can increase the light scattering after initiation of fibril formation
therapeutic effect in stroke model ([6]; ref [3]): therapeutic
therapeutic effect in cardiac and retinal ischemia-reperfusion injury ([6]; ref [4], [5]): therapeutic
therapeutic effect in animal models of multiple sclerosis ([1]; ref [2]): therapeutic
